# Results from ChEMBL document CHEMBL4229528, “2,4-Diamino-6-methylpyrimidines for the potential treatment of Chagas' disease” (Bioorg Med Chem Lett, 2018).
# Activity calls are given as the source filed them. No cut-off for these calls is given here.
# Key:
# Vero = assay: Cytotoxicity against African green monkey Vero cells; assay type: cell-based; details: Chlorocebus sabaeus
# [1] = Selectivity ratio of pEC50 for African green monkey Vero cells to pEC50 for Trypanosoma cruzi amastigote forms infected in African green monkey Vero cells; assay type: toxicity
# Method in brief: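 Ratio of Vero pEC50 to T. cruzi intracellular amastigote pEC50, with both values from the Vero-cell amastigote culture format.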
# [2] = Kinetic solubility of the compound in water up to 250 uM by laser nephelometry; assay type: physicochemical; details: read-out: Kinetic_solubility
# Method in brief: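 Measured in water after dilution from a DMSO solution of compound.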
# [3] = Intrinsic clearance in CD-1 mouse liver microsomes at 0.5 uM after 30 mins in presence of NADPH by UPLC-MS/MS analysis; assay type: ADME, microsome; details: 0.5 h
# [4] = molecular target: Sterol 14-alpha demethylase (Trypanosoma cruzi (strain CL Brener)) (UniProt Q7Z1V1); assay: (§1) Inhibition of Trypanosoma cruzi CYP51
# Chain of Sterol 14-alpha demethylase (Trypanosoma cruzi (strain CL Brener)) (Q7Z1V1 whole entry, looked up): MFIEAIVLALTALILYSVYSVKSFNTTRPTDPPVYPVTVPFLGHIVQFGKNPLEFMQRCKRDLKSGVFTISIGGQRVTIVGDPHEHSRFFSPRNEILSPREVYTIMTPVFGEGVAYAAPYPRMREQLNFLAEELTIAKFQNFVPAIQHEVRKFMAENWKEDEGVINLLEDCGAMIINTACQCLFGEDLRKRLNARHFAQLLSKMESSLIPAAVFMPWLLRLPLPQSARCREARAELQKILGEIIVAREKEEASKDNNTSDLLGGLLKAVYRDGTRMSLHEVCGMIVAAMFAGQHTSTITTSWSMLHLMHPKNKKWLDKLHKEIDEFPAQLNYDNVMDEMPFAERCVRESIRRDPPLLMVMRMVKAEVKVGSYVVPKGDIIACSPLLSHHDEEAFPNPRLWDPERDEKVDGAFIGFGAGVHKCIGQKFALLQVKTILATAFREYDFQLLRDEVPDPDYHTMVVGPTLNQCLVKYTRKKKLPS
# Trypanosoma cruzi = assay: Antitrypanosomal activity against Trypanosoma cruzi amastigote forms infected in African green monkey Vero cells; assay type: functional, organism-based
# Method in brief: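 T. cruzi amastigotes cultured intracellularly in Vero host cells. EC50 determined from concentration-response, reported as pEC50. Mean of two determinations ± range, or of three or more ± standard deviation, depending on the series.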
# [5] = molecular target: Sterol 14-alpha demethylase (Trypanosoma cruzi (strain CL Brener), UniProt Q7Z1V1); assay: as §1
# Chain of Sterol 14-alpha demethylase (Q7Z1V1 whole entry): as the sequence (Q7Z1V1 whole entry, looked up) above
# [6] = molecular target: Voltage-gated inwardly rectifying potassium channel KCNH2 (Homo sapiens, UniProt Q12809); assay: Inhibition of human ERG
# Chain of Voltage-gated inwardly rectifying potassium channel KCNH2 (Q12809 whole entry): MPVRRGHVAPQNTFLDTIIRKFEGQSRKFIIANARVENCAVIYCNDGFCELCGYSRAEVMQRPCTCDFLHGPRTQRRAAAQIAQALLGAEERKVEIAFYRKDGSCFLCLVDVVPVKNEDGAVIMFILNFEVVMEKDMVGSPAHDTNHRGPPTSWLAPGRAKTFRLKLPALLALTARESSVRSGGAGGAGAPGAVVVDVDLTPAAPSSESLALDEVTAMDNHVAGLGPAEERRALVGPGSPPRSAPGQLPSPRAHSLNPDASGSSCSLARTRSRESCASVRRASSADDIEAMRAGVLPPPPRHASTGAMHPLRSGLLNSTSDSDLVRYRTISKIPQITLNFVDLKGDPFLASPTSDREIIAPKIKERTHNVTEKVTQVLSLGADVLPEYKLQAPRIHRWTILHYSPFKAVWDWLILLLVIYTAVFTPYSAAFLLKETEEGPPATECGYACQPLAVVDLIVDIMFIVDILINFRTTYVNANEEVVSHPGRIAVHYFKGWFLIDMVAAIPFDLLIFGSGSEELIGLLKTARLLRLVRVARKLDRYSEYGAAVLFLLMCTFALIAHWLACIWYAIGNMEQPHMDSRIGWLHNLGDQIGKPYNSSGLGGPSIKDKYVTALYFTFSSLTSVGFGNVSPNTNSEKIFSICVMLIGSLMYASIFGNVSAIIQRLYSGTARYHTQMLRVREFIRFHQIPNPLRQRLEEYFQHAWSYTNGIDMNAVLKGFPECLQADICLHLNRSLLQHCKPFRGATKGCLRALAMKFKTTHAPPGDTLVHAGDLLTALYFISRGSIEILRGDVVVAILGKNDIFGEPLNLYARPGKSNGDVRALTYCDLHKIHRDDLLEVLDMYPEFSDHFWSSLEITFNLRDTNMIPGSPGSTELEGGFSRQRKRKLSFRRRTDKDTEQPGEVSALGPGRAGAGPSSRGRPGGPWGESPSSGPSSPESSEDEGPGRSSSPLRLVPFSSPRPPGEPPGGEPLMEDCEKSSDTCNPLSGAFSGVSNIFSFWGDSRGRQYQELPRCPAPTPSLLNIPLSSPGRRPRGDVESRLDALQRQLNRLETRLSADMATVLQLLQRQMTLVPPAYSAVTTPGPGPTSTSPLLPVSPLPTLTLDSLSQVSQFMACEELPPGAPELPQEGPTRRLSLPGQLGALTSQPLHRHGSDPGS
# Aurora kinase B = Aurora kinase B (Homo sapiens, UniProt Q96GD4); assay: Inhibition of aurora B (unknown origin)
# Chain of Aurora kinase B (Q96GD4 whole entry): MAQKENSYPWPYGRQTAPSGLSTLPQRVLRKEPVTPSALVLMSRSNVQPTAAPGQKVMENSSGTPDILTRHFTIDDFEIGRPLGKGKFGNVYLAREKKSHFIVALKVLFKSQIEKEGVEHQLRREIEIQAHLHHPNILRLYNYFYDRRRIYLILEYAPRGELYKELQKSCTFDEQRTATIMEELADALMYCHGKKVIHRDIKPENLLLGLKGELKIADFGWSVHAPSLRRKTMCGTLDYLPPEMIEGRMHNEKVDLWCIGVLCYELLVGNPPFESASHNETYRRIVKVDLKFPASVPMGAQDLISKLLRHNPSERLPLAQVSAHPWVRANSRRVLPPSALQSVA
# Cannabinoid receptor 1 = Cannabinoid receptor 1 (Homo sapiens, UniProt P21554); assay: Inhibition of CB1 (unknown origin)
# Chain of Cannabinoid receptor 1 (P21554 whole entry): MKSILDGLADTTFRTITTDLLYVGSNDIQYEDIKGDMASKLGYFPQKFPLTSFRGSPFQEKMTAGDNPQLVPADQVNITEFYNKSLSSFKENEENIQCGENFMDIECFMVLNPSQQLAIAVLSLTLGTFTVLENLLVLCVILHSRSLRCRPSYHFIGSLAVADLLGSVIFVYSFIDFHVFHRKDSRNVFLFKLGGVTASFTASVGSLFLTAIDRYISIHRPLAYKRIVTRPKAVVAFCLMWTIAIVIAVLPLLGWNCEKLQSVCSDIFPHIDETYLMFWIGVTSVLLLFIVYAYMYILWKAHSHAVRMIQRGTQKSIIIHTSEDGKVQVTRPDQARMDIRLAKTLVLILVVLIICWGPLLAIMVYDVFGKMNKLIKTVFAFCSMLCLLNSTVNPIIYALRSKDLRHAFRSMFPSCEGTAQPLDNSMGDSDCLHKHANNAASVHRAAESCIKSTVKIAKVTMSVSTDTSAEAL
Structure (SMILES),EC50 (Vero) [µM],selectivity ratio [1],solubility kinetic [2] [µM],CLH [3] [mL/min/g],inhibition [4],EC50 (Trypanosoma cruzi) [µM],IC50 [5] [µM],IC50 [6] [µM],IC50 (Aurora kinase B) [µM],IC50 (Cannabinoid receptor 1) [µM]
Cc1cc(N(C)C)nc(NCc2ccccc2)n1,> 50.1,> 16,> 250,28,inactive,–,–,–,–,–
COc1cc(Nc2nc(C)cc(N3CCCC3)n2)ccc1F,–,63,220,14,–,–,–,–,–,–
CCOC1CCCN(c2cc(C)nc(Nc3ccc(F)c(OC)c3)n2)C1 (centres undefined),25.1,16,> 250,35,–,1.58,–,–,–,–
Cc1cc(N(C)C)nc(NC2CCN(C(=O)Cc3ccc(F)cc3F)CC2)n1,> 50.1,> 16,–,–,–,–,–,–,–,–
COc1cc(Nc2nc(C)cc(N3CCC(F)(F)C3)n2)ccc1F,–,4,> 250,35,–,7.94,–,–,–,–
COc1ccccc1NC(=O)c1ccc(Nc2nc(C)cc(N(C)C)n2)cc1,0.631,1.3,–,–,–,0.794,–,–,–,–
Cc1cc(N(C)C)nc(N[C@H](C)c2ccccc2)n1,> 50.1,> 40,> 250,11,–,1.26,–,–,–,–
COc1cc(Nc2cc(C)nc(NCc3ccccc3)n2)ccc1F,5.01,63,180,10,–,–,–,–,–,–
COc1cc(Nc2nc(C(=O)N3CCCC3)cc(N(C)C)n2)ccc1F,> 50.1,> 1.6,> 250,3.4,–,–,–,–,–,–
COc1cc(Nc2nc(CO)cc(N(C)C)n2)ccc1F,> 50.1,> 6,> 250,35,–,7.94,–,–,–,–
COc1cc(Nc2nc(C(C)C)cc(N(C)C)n2)ccc1F,> 50.1,> 25,170,50,–,–,–,–,–,–
Cc1cc(N(C)C)nc(NCC2CCOCC2)n1,> 50.1,> 3,> 250,3.8,–,15.8,–,–,–,–
COc1cc(Nc2nc(C)cc(N3CCOCC3)n2)ccc1F,> 50.1,> 6,> 250,18,–,7.94,–,–,–,–
COc1cc(OC)cc(C(=O)Nc2ccc(Nc3nc(C)cc(N(C)C)n3)cc2)c1,–,40,20,0.7,–,0.158,> 10,–,–,–
Cc1cc(N(C)C)nc(Nc2ccc(C(=O)NCc3ccccc3)cc2)n1,5.01,4,–,–,–,1.26,–,–,–,–
COc1cc(Nc2nccc(N(C)C)n2)ccc1F,> 50.1,> 13,160,29,–,3.98,–,–,–,–
Cc1cc(N(C)C)nc(NCc2ccc(Cl)cc2)n1,25.1,25,> 250,12,–,1,–,–,–,–
COc1ccc(Nc2nc(C)cc(N(C)C)n2)cc1,> 50.1,> 32,> 250,10,–,1.58,–,–,–,–
Cc1cc(N(C)C)nc(N[C@H]2CC[C@H](NC(=O)c3ccccc3)CC2)n1,> 50.1,> 40,> 250,–,–,1.26,–,–,–,–
Cc1cc(Nc2ccc(F)cc2)nc(NCc2ccccc2)n1,7.94,20,> 250,10,–,0.398,–,–,–,–
COc1cc(Nc2nc(C)cc(N(C)C)n2)ccc1F,–,80,> 250,17,inactive,0.398,–,5.01,–,–
COc1cccc(Nc2cc(C)nc(NCc3ccccc3)n2)c1,7.94,40,> 250,20,–,0.2,–,–,–,–
COc1cc(Nc2nc(N(C)C)cc(C(F)(F)F)n2)ccc1F,> 50.1,> 2,110,–,–,25.1,–,–,–,–
COc1cc(Nc2nc(C)cc(NCc3ccccc3)n2)ccc1F,5.01,6.3,> 250,8,–,0.794,–,–,–,–
Cc1cc(N(C)C)nc(Nc2ccc(C(=O)N3CCCCC3)cc2)n1,> 50.1,> 25,–,–,–,–,–,–,–,–
COc1cc(OC)cc(C(=O)N[C@H]2CC[C@H](Nc3nc(C)cc(N(C)C)n3)CC2)c1,–,100,> 250,4.2,inactive,0.398,–,3.98,0.0398,0.0631
COc1cc(Nc2nc(C)cc(N3CCCCC3)n2)ccc1F,15.8,16,160,17,–,1,–,–,–,–
Cc1cc(N(C)C)nc(Nc2ccc3c(c2)OCO3)n1,> 50.1,> 40,> 250,14,–,1.26,–,–,–,–
COc1cc(Nc2nc(C)cc(N3CCCC(C#N)C3)n2)ccc1F (centres undefined),–,5,219,–,–,7.94,–,–,–,–
COc1cccc(Nc2nc(C)cc(N(C)C)n2)c1,> 50.1,> 63,> 250,15,–,0.794,–,–,–,–
